Calls of active or inactive are those of the source. The calls are words filed in the database; no cut-off is given here.
System: MDA-MB-231
Assay: Cytotoxicity against human ER negative MDA-MB-231 cells assessed as cell viability at 1 uM after 72 hrs by MTT assay
Format: functional, cell-based
In short: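 Lines kept in DMEM with 10% fetal bovine serum and 1% penicillin/streptomycin at 37 °C, 5% CO2. Compound applied at 1 µM for 72 h, then standard MTT reduction read-out. Viability given as mean percentage of formazan formed by treated cells relative to mock-treated cells (0.1% DMSO). Run in quadruplicate, standard error, Student's t-test.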

COc1cc(-c2ccc[nH]2)[nH]c1/C=C1\N=C(C)C(C(=O)CCC(=O)Oc2ccc3c(c2)CC[C@@H]2[C@@H]3CC[C@]3(C)C(=O)CC[C@@H]23)=C1C
Activity: Active
